This note sets out measurements from ChEMBL document CHEMBL4513216, “Probing the Open Global Health Chemical Diversity Library for Multistage-Active Starting Points for Next-Generation Antimalarials” (ACS Infect Dis, 2020).

The nature of the data set: Toxicity liver stage against HepG2, at 10uM. The format is cell-based. Also on record: test concentration 10 uM, cell line HepG2-A16-CD81EGFP. Particulars: human, HepG2-A16-CD81EGFP cells; read-out: INHIBITION
Summed up:
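Uninfected HepG2-A16-CD81EGFP cells, 3 × 10^3 per well, 1536-well, plated on prespotted compound at 10 μM final, parasite-free screening media added to match infected plates; puromycin 10 μM positive, DMSO 0.5% negative; run in parallel with 48 h PbLuc assay at 37 °C, 5% CO2; viability by CellTiter-Glo luminescence, normalized to controls.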
With `O=c1[nH]ncn1-c1cccc(C(F)(F)F)c1`, the cytotoxicity at 10 µM was -2%.
Turning to `N#Cc1cccc(CN2C[C@@H](F)[C@@H](OCc3nc4cnccc4[nH]3)C2)c1`, the cytotoxicity at 10 µM was 3.62%.
With `COc1ccccc1S(=O)(=O)NCC(c1cccn1C)N(C)C` (stereo not drawn) the figure was 1.51%; with `COCC(=O)N1CCC2(CC1)CC(OC)c1ccc(F)cc12` (stereo not drawn), -134%.
Turning to `CC(=O)NCC(=O)N1Cc2ccnn2CC(COCCN(C)C)C1` (stereo not drawn), the cytotoxicity at 10 µM was 6.15%.
With `CC(C)n1cnc(-c2nc(C(=O)N3CCN(C)CC3)c3ccccn23)c1` the figure was 8.88%; with `Cc1csc(CN2CC[C@H]3C[C@H](c4noc(C)n4)O[C@@H]3C2)n1`, -2.97%; with `O=C(O)c1ccc2c(CN3CCCC3)c[nH]c2c1`, -2.09%.
With `CCNC(=O)N1CCC2(C1)c1ccccc1S(=O)(=O)N2CCC(C)C` (stereo not drawn), the cytotoxicity at 10 µM is -8.25%.
Take `COc1cc(CNc2ccc(Cl)cc2)ccc1OCC(=O)O`: the cytotoxicity at 10 µM turned out to be 3.63%.
With `CC(C(=O)Nc1ccc(Cl)cn1)n1ccc(C(F)(F)F)n1` (stereo not drawn) the figure was 17.6%.
With `O=C1NC2(CCCCC2)c2nnnn2-c2ccc(Br)cc21` the figure was 6.83%; with `Cc1nn(C)c2c(NCCCn3cccn3)nc(C3CC3)nc12`, 12.9%; with `COc1c(Br)c(CC2CC(CO)=NO2)c(Br)c2c1OCO2` (stereo not drawn), 6.97%.
With `O=C1CC(c2ccc(C(F)(F)F)cc2)c2snc(C(=O)O)c2N1` (stereo not drawn) the figure was 10.7%; with `CCNC(=O)C1(Cc2cc(-c3ccccc3)no2)CCCN(C(C)=O)C1` (stereo not drawn), 15.9%; with `CNc1nc(C2CCCN(C(=O)CNC(C)=O)C2)nc2c1CN(C)CC2` (stereo not drawn), -10.9%.
On to `Cn1nccc1-c1cc(C2CCN(S(C)(=O)=O)CC2)ccn1`, for which the cytotoxicity at 10 µM is -28.2%.
Turning to `CCCn1ccnc1CN1CCCC1c1cccc(-n2ccnc2)n1` (stereo not drawn), the cytotoxicity at 10 µM is -22.2%.
With `O=C1OCCN1CCSc1nnnn1CC(F)(F)F` the figure was -41.5%; with `COc1ccnc(N2CCC(OCCN3CCCCC3)C2)n1` (stereo not drawn), -44.9%.
With `Cc1nc(CN2CCOC3(CCCC3)C2)no1` the figure was -6.65%; with `O=S(=O)(NCCCn1ccc2ccccc21)N1CCCCC1`, 12.8%; with `O=C(Nc1ccc(F)cc1-c1nc(C2CC2)no1)N1CC[C@@H](O)C1`, -1.54%.
With `CC(C)S(=O)(=O)C(C)C(=O)NCc1ccccc1OCc1ccccc1` (stereo not drawn) the figure was 18.8%; with `CCn1nc2c(cc1=O)CN(Cc1nc(-c3ccoc3)no1)CC2`, 4.9%.
Regarding `Cc1cc(C(F)(F)F)c2c(=O)n(Cc3cc(C)on3)n(C)c2n1`, the cytotoxicity at 10 µM amounted to 1.46%.
With `CC(CC(=O)c1ccco1)NC(=O)c1ccccn1` (stereo not drawn) the figure was -5.14%.
In the case of `Cc1cc(N2CCSCC2)ccc1NC(=O)N(CCO)C1CC1`, the cytotoxicity at 10 µM is -10.1%.
With `CN(C)C(=O)CNC(=O)c1cc2ccccc2nc1N1CCCC1` the figure was -6.18%.
With `Cn1nc2c(cc1=O)CN(c1ncnc3sccc13)CC2` the figure was 7.97%; with `O=C(c1cn(-c2ccccc2Cl)nn1)N1CCN(CCO)CC1`, -2.88%.
With `Cc1ccc(C(CNCc2cccnc2)N2CCOCC2)s1` (stereo not drawn) the figure was 4.03%.
As to `COCC(=O)NC1CCN(c2cccc(OC(F)(F)F)c2)C1=O` (stereo not drawn), the cytotoxicity at 10 µM is -3.17%.
With `COc1cc(/C=C/c2ncc(C(=O)O)s2)cc(OC)c1` the figure was -3.86%; with `O=C(O)c1ccc(OC2CCOCC2)cc1`, -6.11%; with `CN(C(=O)c1ccc[nH]1)C1CCC(NC(=O)OC(C)(C)C)CC1` (stereo not drawn), -11.9%.
With `Cc1nc(N2CCCC2)ccc1NCc1ccccn1` the figure was 5.13%; with `CSCCC(NC(=O)C1CC1)C(=O)N(C)Cc1ccsc1` (stereo not drawn), -3.96%.
With `CC(NC(=O)C1(NC(=O)c2ccc3[nH]ncc3c2)CCCC1)C1CC1` (stereo not drawn) the figure was -2.03%; with `N#Cc1cccc(S(=O)(=O)NC(=O)CCOCC(F)(F)F)c1`, 12.4%.
`O=C(NCc1ccco1)Nc1cccc(S(=O)(=O)C(F)F)c1`: the cytotoxicity at 10 µM was -54.8%.
With `CC(Oc1ccccc1C#N)C(=O)NC1CC1` (stereo not drawn) the figure was 6.21%; with `CN(C)C(=O)CNS(=O)(=O)c1cc(Br)ccc1F`, -47.1%.
With `O=C1NC2(Nc3ncccc31)C(=O)Nc1c2ccc(Cl)c1F` (stereo not drawn) the figure was 9.06%; with `Cc1csc(N2CCC(NCC3(O)CCc4ccccc43)CC2)n1` (stereo not drawn), 0.455%; with `CCS(=O)(=O)c1ccc(N2CCC(NC(=O)CCC(C)C)CC2)cc1`, 15.7%.
With `CCNC(=O)N1CCCCC1CCO` (stereo not drawn) the figure was -4.27%; with `c1cnc(N2CCCC3(CCN(Cc4ccncc4)C3)C2)nc1` (stereo not drawn), 0.436%; with `CCOCC1CN(C(=O)C2=CCCC2)Cc2cnn(CC)c21` (stereo not drawn), 0.565%.
Consider `CN1CC(=O)c2sc(NCCc3ccccc3)nc2C1`, for which the cytotoxicity at 10 µM was -11%.
In the case of `CNCC[C@H]1CC(C)(C)Oc2ccc(OCC3CC3)cc21`, the cytotoxicity at 10 µM is -9.44%.
With `CN1CCCN(c2nccc(-c3c[nH]nc3-c3ccncc3)n2)CC1` the figure was -11%; with `COCCC1(CO)CCCN(C(=O)c2ccc(C(C)C)[nH]c2=O)C1` (stereo not drawn), -55.1%.
With `CC(C)n1ccnc1CN1C(=O)OC[C@@H]1c1ccccc1` the figure was -8.48%.
With `Cc1ccccc1-n1cc(CN(C)C(=O)CC2C(=O)NCCN2C)cn1` (stereo not drawn) the figure was 6.89%; with `Cc1nc(CCN2CCC(Oc3ccccc3F)CC2)cs1`, 6.9%.
As to `CCN(Cc1ccc(O)c(C(=O)O)c1)CC1CCCO1` (stereo not drawn), the cytotoxicity at 10 µM stood at 3.9%.
With `CC(C)c1nccn1CCCNC(=O)c1ccc(-c2cnn(C)c2)nc1` the figure was -9.36%.
`CCc1cc(N(C)Cc2ccncn2)n2nc(C)c(C)c2n1`: the cytotoxicity at 10 µM turned out to be 4.34%.
With `CC(C)N1CCC(c2nnc(CN3CCCC3)n2C2CC2)CC1` the figure was -4.57%.
With `O=C(NCCc1ccc2c(c1)OCO2)C1CCCN(Cc2ccco2)C1` (stereo not drawn) the figure was 0.209%; with `Cc1nccn1CC1CCCN(C(=O)Cc2ccsc2)C1` (stereo not drawn), 16.2%; with `COc1ccc(NC(=O)N2CCOCC(CN(C)C)C2)c(C)c1` (stereo not drawn), 0.124%.
With `Cc1nc(CN2CCC(c3nc4ccccc4n3C)CC2)co1` the figure was 13.5%; with `COCCN(Cc1nccs1)C(=O)c1cc(-c2ccc(C)o2)n[nH]1`, 6.23%.
For `CCCNS(=O)(=O)Cc1ccc(Br)cc1`, the cytotoxicity at 10 µM was -4.81%.
With `Cc1cc(C2CCC2)nc(N2CCC3(CCCNC3=O)C2)n1` (stereo not drawn) the figure was -3.83%; with `CC(C)Oc1ccc2c(NC(=O)CN(C)C)nn(CC(F)(F)F)c2c1`, 1.6%.
With `Cc1nc2c(c(NCc3ccccc3)n1)CCN(C(=O)C1CCC1)CC2` the figure was 14.3%; with `NCC1Cc2cc(-c3cncc(C(=O)N4CCOCC4)n3)cc(Cl)c2O1` (stereo not drawn), -42.8%; with `O=C(CCc1ccccc1)C1CCCN(C(=O)c2cncc(Cl)c2)C1` (stereo not drawn), 1.72%.
With `CC(C)c1nnc2sc(CC3CCS(=O)(=O)C3)nn12` (stereo not drawn) the figure was -6.48%; with `O=C(O)CCc1nc2nccc(-c3ccc(F)cc3)n2n1`, -9.24%; with `Fc1cccc(CN2CCC(c3n[nH]c4ncccc34)CC2)c1F`, -2.86%.
For `Cc1cc(C)c(C)c(OCCCNC(=O)NC(C)c2nncn2C)c1` (stereo not drawn), the cytotoxicity at 10 µM is -12.3%.
With `Cc1nc(C2CCCN2CC(=O)NCCc2ccsc2)no1` (stereo not drawn) the figure was -9.34%; with `COc1c(CNCc2cccc(Cn3ccnc3)c2)c(C)nn1C`, 5.61%.
With `COc1cccc(Nc2nc(N3CCCC3)nc3c2CNCC3)c1` the figure was -6.41%; with `OC1CCN(Cc2ccnc(-c3cccnc3)n2)CC1`, -20.7%.
For `CN1CC(=O)N(c2cccc(F)c2)CC12CCN(Cc1nccs1)C2` (stereo not drawn), the cytotoxicity at 10 µM was 2.08%.
Take `CCN1CCOCC12CCN(C(=O)c1ccsc1)CC2`: the cytotoxicity at 10 µM is -146%.
As for `COC[C@@H]1CCC[C@]12CN(CCc1ccccc1)CCO2`, the cytotoxicity at 10 µM was 0.312%.
With `Cn1nnc2c1C(COCC1CC1)CN(Cc1ccoc1)C2` (stereo not drawn) the figure was 2.49%.
As to `Fc1cccc(CN2CCC3(CCCN3c3ncccn3)CC2)c1`, the cytotoxicity at 10 µM turned out to be 3.62%.
With `COc1ccc(CN2CCC3(CC(=O)N(c4cncnc4)C3)C2)cc1` (stereo not drawn) the figure was 4.53%; with `Cc1ccc(CN2CCOC3(COCCN(CCN(C)C)C3)C2)o1` (stereo not drawn), -1.65%; with `CC(C)NC(=O)N1CCN(Cc2ccccn2)CC2(CC(=O)N(C)C2)C1` (stereo not drawn), 2.79%.
On to `Cc1cnc(N2CCN3C[C@H](OCc4ccccn4)C[C@H]3C2)nc1`, for which the cytotoxicity at 10 µM was -1.68%.
With `CCOCC(=O)N1Cc2nnn(C)c2C(COCc2ccccn2)C1` (stereo not drawn) the figure was -3.23%.
Take `O=C(N1CCCC1)N1Cc2nccn2CC(CN2CCCC2)C1` (stereo not drawn): the cytotoxicity at 10 µM came out at 1.52%.
In the case of `O=C(Nc1cccnc1)[C@H]1C[C@H]2OCC[C@H]2N(CC2CC2)C1`, the cytotoxicity at 10 µM amounted to 4.7%.
With `COc1ccc2c(ccn2CCCN)c1` the figure was -3.91%; with `CCCn1nccc1NC(=O)CN1CCCC1Cn1cc(C)cn1` (stereo not drawn), -8.09%; with `N#Cc1ccccc1CN1C[C@H]2CC[C@@H](C1)N(CC1CCC1)C2=O`, 0.258%.
With `O=c1c2c[nH]c(N3CCCC3)nc-2cn1C1CCS(=O)(=O)C1` (stereo not drawn) the figure was 1.09%; with `CCC=C(C)C(=O)NCc1ccnc(OC)c1`, -2.51%; with `Cc1ccc(CN2C[C@@H]3C[C@H](C(=O)NCc4cccnc4)[C@H](C2)O3)cc1`, 2.5%.
